G6PDH CS = L. mesenteroides G6PDH inhibition counter-screen | 0.12% of 200,000 active | Purified L. mesenteroides G6PDH, diaphorase/resazurin coupled fluorescence, 45 min | AID 1020 | inhibition, % at 5 µM
Diaphorase act = counter-screen for diaphorase-based assays: diaphorase activators and chemical reducers; activation factor at 20 µM; 0.005% of 190,000 active; Diaphorase/resazurin coupled assay, resorufin fluorescence, 16 min; active compounds read high; 1 = vehicle wells, 0 = NADH-free wells;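 active means diaphorase activity raised at least twofold by the compound at 20 µM; inactive means activation factor below 2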
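Assay system: Purified diaphorase enzyme from Clostridium kluyveri | Amount: Enzyme 0.07 U/mL final | Dosing: Compound 20 µM once, DMSO 1% | Timing: 16 min reaction at room temperature | Detection: Fluorescence, excitation 544 nm and emission 590 nm | Evaluation: Higher resorufin formation from activation or reduction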
Diaphorase inh = diaphorase inhibition or chemical oxidation counter-screen; diaphorase resazurin-to-resorufin fluorescence, NADH, 16 min; bacterial (C. kluyveri) enzyme, not human; inhibition, % at 20 µM; 0.69% of 190,000 active; AID 1217;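 active means primary screen inhibition at 20 µM above a set limit, cut at about 50% in these data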;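 further: plate controls were DMSO with full reaction for no effect and wells lacking NADH for full effect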
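Assay system – diaphorase enzyme from Clostridium kluyveri · Amount – diaphorase 0.14 U/mL (working solution) · Times – reaction incubation of 16 min at room temperature · Controls – No-NADH positive control and DMSO neutral control · Signal – resorufin fluorescence 544/590 nm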
PfGluPho inh = PfG6PD (Plasmodium falciparum) enzyme inhibition; inhibition, % at 20 µM; PfGluPho enzyme, NADPH resazurin-diaphorase fluorescence; 0.78% of 350,000 active;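 active means inhibition reaching at least a set limit at 20 µM in the primary screen, cut at about 59% in these data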;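 further: 0% = DMSO wells with substrate and 100% = DMSO wells lacking glucose-6-phosphate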
DTT redox prof = compounds producing H2O2 with reducing agent – biochemical, NIH compound library profiling, artefact control for MLSCN library redox annotation, primary screen; 0.03% of 200,000 active; AID 878; DTT-dependent redox cycling H2O2, phenol red/HRP absorbance; 100% = 100 µM peroxide control, 0% = buffer; activation, % at 10 µM;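 active means activation of at least 50% relative to the plate's high and low controls in the primary single-dose screen; inactive means activation below 50%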;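 further: compound incubated with DTT at 0.8 mM final as the reducing agent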
L major viab = inhibitors of Leishmania major promastigote growth; Leishmania major promastigotes, resazurin fluorescence viability; inhibition, % at 10 µM; AID 1063; 9% of 200,000 active;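 further: promastigotes grown with compound for 44 hours at 28 °C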
* = called active by the depositor; · = no result given. The entries come from a sample that favours hits as a whole. Unless noted, no stated cut-off is given here; in the data, active means inhibition above about 50%; inactive means the rest.

SMILES | G6PDH CS | Diaphorase act | Diaphorase inh | PfGluPho inh | DTT redox prof | L major viab
Cc1ccc(S(=O)(=O)N2CCN(c3ccc4nnc(-c5ccccc5)n4n3)CC2)cc1 | 4 | 0.6 | 40 | 12 | 0 | 75*
OC(CNCc1ccc(Cl)cc1)COc1ccccc1 (stereo not given) | · | · | · | 5 | · | ·
C=C1C(=O)[C@@]23[C@H](O)C[C@@H]4C(C)(C)CC[C@H](O)[C@]4(C)[C@@H]2C[C@H](O)[C@@H]1[C@H]3O | 7 | 0.9 | 13 | 3 | 1 | 29
COc1ccc(/C=C2\CCCCC2=O)cc1 | · | · | · | 0 | · | ·
COCCCNc1nc2cc(OC)c(OC)cc2c2nc(-c3ccccc3)nn12 | · | · | · | 1 | · | ·
O=C(Nc1ccc(Nc2ccccc2)cc1)c1cc([N+](=O)[O-])ccc1Cl | · | · | · | 20 | · | ·
CN1CCN(CCCNC(=O)c2cc3c(=O)n(C)c4ccccc4c3s2)CC1 | 0 | 0.8 | 19 | 15 | -1 | 98*
O=C1S/C(=C/c2ccc(N3CCOCC3)o2)C(=O)N1Cc1c(F)cccc1Cl | 8 | 0.8 | 20 | 48 | 0 | 85*
CCc1ccc(-c2cc(C)no2)cc1S(=O)(=O)NCCCN1CCN(c2ccccc2)CC1 | · | · | · | 14 | · | ·
CSc1ccccc1C(=O)C1CCCN(S(=O)(=O)c2c(C)noc2C)C1 (stereo not given) | -1 | 1 | 2 | -14 | -1 | 10
COc1ccccc1/C=C/C=N/n1c(-c2cc(C)[nH]n2)n[nH]c1=S | 6 | 0.5 | 50* | 17 | 0 | -5
CCC(=O)NC(c1ccc(N(C)C)cc1)c1c(O)ccc2ccccc12 (stereo not given) | 39 | 0.8 | 18 | 16 | -2 | 100*
CCC(=O)Nc1nc2ccc(NC(C)=O)cc2s1 | -3 | 0.9 | 12 | 7 | 4 | 2
C/C(=N/N=C1/NC(=O)CC(C(=O)Nc2ccccc2)S1)c1cccs1 (stereo not given) | -9 | 0.8 | 19 | -8 | 0 | 78*
O=C(Cn1nnc2ccccc2c1=O)N[C@@H](Cc1ccccc1)C(=O)O | · | · | · | -15 | · | ·
OCCN1CCN(CCCc2c3c(cc4c2CCC4)CCC3)CC1 | 1 | 1 | -4 | 18 | 0 | 86*
CCC(O)(C(=O)Nc1ccccc1C(F)(F)F)c1ccccc1OC (stereo not given) | · | · | · | 2 | · | ·
CC(SCc1ccccc1)C(=O)N/N=C/c1ccc2c(c1)OCO2 (stereo not given) | -5 | 0.9 | 8 | 20 | -5 | 75*
O=S(=O)(c1cccs1)N1CN(Cc2ccc(Cl)cc2)c2nc3ccccc3nc21 | 6 | 0.9 | 10 | -21 | 3 | 2
CN(Cc1ccccc1)c1nc2c(c(=O)[nH]c(=O)n2C)n1CCCc1ccccc1 | -4 | 0.8 | 17 | 6 | 3 | 54*
O=C(COC(=O)C1(c2ccc(F)cc2)CCCC1)Nc1ncc(C(F)(F)F)cc1Cl | -9 | 0.7 | 27 | 8 | 0 | -4
COc1cc([C@H]2[C@@H]3CCCC[C@]3(O)CCN2CC(=O)Nc2ccc(C)cc2C)ccc1O | 1 | 0.9 | 10 | 22 | 0 | 65*
Cc1ccc(NC(=O)C(Cc2ccccc2)NC(=O)OCc2ccccc2)cc1C (stereo not given) | 16 | 1 | 5 | 3 | 0 | -5
O=C(CSc1n[nH]c(-c2ccccc2)n1)Nc1ccc(Br)cn1 | 10 | 0.9 | 11 | -7 | 1 | 54*
Cc1cc(C)c2nc(NC(=O)[C@@H](NC(=O)c3cccc(S(=O)(=O)N4CCOCC4)c3)C(C)C)sc2c1 | -1 | 0.9 | 13 | -14 | 0 | 97*
SMILES | G6PDH CS | Diaphorase act | Diaphorase inh | PfGluPho inh | DTT redox prof | L major viab
COc1ccc(-n2ncc3c(NCCN4CCOCC4)ncnc32)cc1 | 6 | 0.8 | 24 | 2 | 2 | 92*
O=S(=O)(NC1=NCCCCC1)c1cc(F)ccc1F | · | · | · | 2 | · | ·
O=C(Nc1nc(-c2ccccc2)cs1)C1c2ccccc2Oc2ccccc21 | 6 | 0.8 | 16 | -17 | -2 | 2
COc1ccccc1OCCOCCOc1ccc(C)cc1[N+](=O)[O-] | 4 | 0.8 | 15 | 7 | 0 | 55*
CCC(C)(C)n1nnnc1C(c1ccncc1)N1CCN(c2cccc(OC)c2)CC1 (stereo not given) | -7 | 0.9 | 13 | 4 | -4 | 54*
CN(C)c1ccc(C(=O)/C=C/c2ccc(Br)cc2)cc1 | 2 | 0.9 | 11 | 0 | 0 | 90*
C=CCN(c1ccccc1OC)S(=O)(=O)c1cccc(C(=O)OCC(=O)N2CCOCC2)c1 | · | · | · | 1 | · | ·
COc1ccc(C(CCN)Cc2ccccc2)cc1 (stereo not given) | 6 | 1.3 | -29 | -10 | -3 | 51*
COc1ccc(NC(=O)c2cc3cccc(OC)c3oc2=Nc2ccc(C(=O)O)cc2)cc1OC | -2 | 0.2 | 78* | -4 | -2 | 15
CSc1ccc(/C=C(/NC(=O)c2ccc(C)cc2)C(=O)Nc2cccc(C)c2)cc1 | 6 | 0.9 | 7 | -18 | 1 | 63*
CCS(=O)(=O)N1CCN(S(=O)(=O)c2ccc3c(c2)OCCO3)CC1 | · | · | · | -3 | · | ·
Cc1ccc(C(C(=O)NC2CCCCC2)N(Cc2cccnc2)C(=O)C2COc3ccccc3O2)o1 (stereo not given) | 7 | 0.9 | 12 | -11 | -1 | 64*
C=CCc1cc(OC)ccc1OCCN1CC(C)OC(C)C1 (stereo not given) | · | · | · | -18 | · | ·
Cc1ccccc1C(OCCN(C)C)c1ccccc1 (stereo not given) | 9 | 0.8 | 18 | -13 | 3 | 3
COc1ccc(Cn2nnnc2CN(Cc2cc3ccc(C)cc3[nH]c2=O)C2CCCC2)cc1 | 6 | 0.7 | 28 | 5 | 3 | 82*
C=CCNc1ncnc2sc(SC)nc12 | · | · | · | -1 | · | ·
O=c1ccc(-c2ccc(S(=O)(=O)Nc3cccc(Br)c3)o2)n[nH]1 | · | · | · | -30 | · | ·

Screening results (PubChem)
